The source of these data is ChEMBL document CHEMBL1649137, “Genetic analysis of factors affecting susceptibility of Bacillus subtilis to daptomycin” (2009).

Each structure is given as a SMILES string. In brackets after ≈: the same amount, converted by molar mass.

Common to all, as to format: functional
For assay [1], the system named is Bacillus subtilis. Nature of the assay: Antibacterial activity against Bacillus subtilis W168 mutant with alteration in membrane composition at 25 degC by liquid growth inhibition assay. An outline of the steps: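 Mid-log cells diluted to 5 × 10^5 CFU/ml in Mueller-Hinton broth with 50 mg/liter Ca2+. At least 10 concentrations near the predicted MIC, plus an untreated control, present from the start. Growth followed by OD600. Inhibition: final 24 h OD600 <0.05. MIC is the mode of at least triplicates.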

Assay [2] concerns Bacillus subtilis. The assay can be described thus: Induction of sdpI gene expression in Bacillus subtilis W168 by microarray analysis. An outline of the steps:
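W168 grown in Ca2+-supplemented Mueller-Hinton broth at 37°C to OD600 0.4, split, and one half exposed to 1 μg/ml daptomycin for 20 min. Total RNA from three biological replicates; cDNA labeled with Alexa Fluor 555/647 and co-hybridized at 42°C for 16–18 h. Genes with summed intensity <20 or SD > mean were dropped. Fold change is treated/untreated signal, from ≥6 spot measurements.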

Assay [3] concerns Bacillus subtilis. Nature of the assay: Antibacterial activity against ywnE gene-deficient Bacillus subtilis CU1065 mutant by liquid growth inhibition assay. An outline of the steps:
(§1)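 Daptomycin MIC by liquid growth inhibition. Overnight cultures diluted 1:100, grown to mid-log, rediluted to 5 × 10^5 CFU/ml in Mueller-Hinton broth with 50 mg/liter Ca2+. At least 10 concentrations near the predicted MIC, plus a no-drug control, added at start; 200 μl. OD600 read every 20 min for 24 h at 37°C with shaking. Inhibition: 24 h OD600 <0.05. MIC is the mode of at least triplicates.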

For assay [4], the system named is Bacillus subtilis. The assay can be described thus: Antibacterial activity against sigM gene-deficient Bacillus subtilis CU1065 mutant by liquid growth inhibition assay. An outline of the steps:
as §1

The test system of assay [5] is Bacillus subtilis. The assay can be described thus: Antibacterial activity against mprF and pssA gene-deficient Bacillus subtilis CU1065 mutant by liquid growth inhibition assay. Put shortly: as §1

As for `CCCCCCCCCC(=O)N[C@@H](Cc1c[nH]c2ccccc12)C(=O)N[C@H](CC(N)=O)C(=O)N[C@@H](CC(=O)O)C(=O)N[C@@H]1C(=O)NCC(=O)N[C@@H](CCCN)C(=O)N[C@@H](CC(=O)O)C(=O)N[C@H](C)C(=O)N[C@@H](CC(=O)O)C(=O)NCC(=O)N[C@H](CO)C(=O)N[C@@H]([C@H](C)CC(=O)O)C(=O)N[C@@H](CC(=O)c2ccccc2N)C(=O)O[C@@H]1C`, the MIC – broadly, the lowest concentration found to suppress growth – against Bacillus subtilis [1] came to 0.7 µg/mL (≈ 0.432 µM); in the assay with Bacillus subtilis [3], 1 µg/mL (≈ 0.617 µM); against Bacillus subtilis [4], 0.8 µg/mL (≈ 0.494 µM); against Bacillus subtilis [5], 0.9 µg/mL (≈ 0.555 µM). This compound returned a fold change (FC) in the assay on Bacillus subtilis [2] of 8.9.
